Experimental data from publication PMC4303305 (Biochemistry, 2014).
Read-outs that look alike come from different tables or passages of the source.

Assays:
[1] = cited from earlier work
[2] = Stopped-flow kinetics of release of NO from the nitrophorins; type: binding, Rhodnius prolixus; conditions: for NO Kd (NO dissociation): 5–10 μM in 100 mM sodium phosphate buffer
Method in brief: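 Stopped-flow measurement of NO release from NO-bound nitrophorins with native or M0-bearing N-termini. Dissociation Kd obtained at pH 5.0 and 7.5 in dilute solution, 5–10 μM protein in 100 mM sodium phosphate buffer.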

[3] = type: physicochemical, Rhodnius prolixus
Method in brief: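 Recombinant nitrophorin refolded from inclusion bodies, reconstituted with excess hemin at pH 7.5, then purified by size-exclusion at pH 5.0. ¹H{¹⁵N} HSQC spectra recorded across pH: 0.2 mM protein at pH 5.0, 5.5 and 6.0; 0.8 mM at pH 6.5. pH 6.5 peaks assigned from pH 7.3 assignments, following cross-peaks through intermediate spectra. NO-bound sample run at 3.7 mM and after dilution to 0.88 mM.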

[4] = Size-exclusion FPLC retention of nitrophorins, mutants and ligand complexes; type: physicochemical, Rhodnius prolixus; conditions: pH 5.0
Method in brief: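 Analytical run on Superdex75 at 4 °C in 100 mM sodium acetate, NaCl added to 220 mM total ionic strength. Protein at 1 mM was run at pH 5.0, 5.25, 5.5 and 5.75. Separately, protein from 1 to 0.025 mM was run at pH 5.0. Elution position compared with molecular weight standards.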

B1: NP4: NO-carrying heme protein from the salivary glands of Rhodnius prolixus, recombinant, N-terminus ACTK... (protein)
chain: ACTKNAIAQTGFNKDKYFNGDVWYVTDYLDLEPDDVPKRYCAALAAGTASGKLKEALYHYDPKTQDTFYDVSELQVESLGKYTANFKKVDKNGNVKVAVTAGNYYTFTVMYADDSSALIHTCLHKGNKDLGDLYAVLNRNKDAAAGDKVKSAVSAATLEFSKFISTKENNCAYDNDSLKSLLTK
Which results are given for B1?
NO Kd (NO dissociation) ([1]; column pH 7.5, measured at pH 8.0 rather than pH 7.5 (footnote a)): 2.6 ± 0.1 ^a s^–1; NO Kd (NO dissociation) ([1]; pH 5.0, ref 17): 0.14 ± 0.01 s^–1; Kd for the loss of NO from NP4, times that from NP1 ([2]; pH 5.0): 0.6; NO Kd (NO dissociation) ([2]; pH 5.0): 0.020 ± 0.003 s^–1; Kd for the loss of NO from NP4, times that of NP1 ([2]; pH 7.5): 1.4; NO Kd (NO dissociation) ([2]; pH 7.5): 1.60 ± 0.11 s^–1; monomer in 1H{15N} HSQC spectrum ([3]; pH 5.0, 0.2 mM): some monomer present; oligomeric state in solution ([3]; pH 5.6, 0.5 mM, absence of NO): mainly monomeric; dimer in 1H{15N} HSQC spectrum ([3]; pH 6.5, 0.8 mM): not detectable; state of the dimer ([3]; pH 7.3, 3.7 mM, absence of NO): completely dissociated to monomer; monomer or dimer on the size-exclusion column ([4]; 1 mM): pure dimer; monomer or dimer on the size-exclusion column ([4]; serial dilution to 0.025 mM): fairly pure monomer
